Values after ≈ are worked out from the molar mass of the structure shown.
Experiments:
[1] = test system: Saccharomyces cerevisiae; test: DNA damaging activity against DNA repair-deficient RS 322YK (rad 52Y) yeast assessed as drug level required to produce 12 mm zone of inhibition; type: functional
In short: (§1)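 Agar well-diffusion test on yeast: sample placed in 100 μl wells and growth-inhibition zones measured. Potency given as IC12 in μg/ml, the concentration giving a 12 mm inhibition zone. rad 52 strain RS 322 YK lacks the recombination pathway for double-strand-break repair. RS 188 N is the repair-proficient RAD+ counterpart.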

[2] = test system: Saccharomyces cerevisiae; test: DNA damaging activity against RS 188N (RAD+) yeast assessed as drug level required to produce 12 mm zone of inhibition; type: functional; in short: as §1
[3] = test system: Vero; test: Cytotoxicity against african green monkey Vero cells; type: cell-based; conditions: Chlorocebus sabaeus
In short: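 Vero cells exposed to compound for 72 h; viability read by XTT staining; IC50 given in μg/ml.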

Compound	IC12 [1] [µg/mL]	IC12 [2] [µg/mL]	IC50 [3] [µg/mL]
CC(O)c1cc2c(o1)C(=O)c1ccccc1C2=O (stereo not given)	14	180	0.41 (≈ 1.69 µM)
CC(O)c1cc2c(o1)C(=O)c1cccc(O)c1C2=O (stereo not given)	3	10	0.21 (≈ 0.813 µM)
C=C(C)C1CC2=C(O1)C(=O)c1cccc(O)c1C2=O (stereo not given)	80	140	–
C=C(C)[C@@H]1OC2=C(C(=O)c3c(ccc(OC)c3OC)C2=O)[C@@H]1O	47	> 1000	3.7 (≈ 11.7 µM)
C=C(C)[C@H]1CC2=C(O1)C(=O)c1cccc(OC)c1C2=O	48	280	4.3 (≈ 15.9 µM)
C=C(C)[C@H]1CC2=C(O1)C(=O)c1ccc(OC)c(OC)c1C2=O	33	120	4.7 (≈ 15.7 µM)
CC[C@@]1(O)C(=O)OCc2c1cc1n(c2=O)Cc2cc3ccccc3nc2-1 [CAMPTOTHECIN]	0.6	110	0.054 (≈ 0.155 µM)

— ChEMBL document CHEMBL1147367, “Bioactive furanonaphthoquinones from Crescentia cujete” (J Nat Prod, 1993)
